Test results taken from article PMC3396390 (International Journal of Nanomedicine, 2012).
In brackets after ≈: the same amount, converted by molar mass. Entries after “also recorded” stand apart in the source; their conditions may differ. Each block holds one compound with its values, some of them ahead of it.

How the values were obtained:
[1] = In vivo imaging of DiR-loaded micelles; conditions: nude mice, free dye (not shown)
In short: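 DiR physically entrapped in CS-SA micelles. Anesthetized nude mice were dosed via tail vein at 25 mg CS-SA/kg. Whole-body fluorescence was imaged at set time points after injection. The brain was excised 0.5 h post-injection for ex vivo fluorescence imaging, with a blank brain as negative control.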

[2] = Brain distribution of DOX after iv injection; assay type: in vivo; conditions: ICR mice, iv 2.5 mg DOX/kg
[3] = Saturated solubility of DOX in PBS; assay type: physicochemical; conditions: phosphate-buffered saline (PBS), pH 7.2, aqueous buffer

- fluorescence in brain [1]: fluorescence was not seen in brain
Structure (SMILES): CCCCCCCCCCCCCCCCCCN1/C(=C/C=C/C=C/C=C/C2=[N+](CCCCCCCCCCCCCCCCCC)c3ccccc3C2(C)C)C(C)(C)c2ccccc21.[I-] [DiR]

Structure (SMILES): COc1cccc2c1C(=O)c1c(O)c3c(c(O)c1C2=O)C[C@@](O)(C(=O)CO)C[C@@H]3O[C@H]1C[C@H](N)[C@H](O)[C@H](C)O1.Cl [DOX · HCl, DOX hydrochloride]
- drug detection in brain [2]: not detected in brain; also recorded: no drug signal was detected in brain

- solubility [3]: 76 µg/mL (≈ 140 µM)
Structure (SMILES): COc1cccc2c1C(=O)c1c(O)c3c(c(O)c1C2=O)C[C@@](O)(C(=O)CO)C[C@@H]3O[C@H]1C[C@H](N)[C@H](O)[C@H](C)O1 [DOX, Doxorubicin]
